Data taken from paper PMC11401921 (Nature Communications, 2024).
Like-named read-outs stand apart in the source and are kept apart here.

Assays:
[1] = system: Arabidopsis thaliana seeds (WT Col-0 and mutants); assay: Seed germination assay; format: in vivo; conditions: ABA 1 µM
Method in brief: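 WT Col-0 and mutant seeds (pyr1/pyl1/pyl2/pyl4, pyl3/pyl7/pyl9/pyl11/pyl12, PYL4 overexpression) were stratified for 4 days. They were sown on half-strength MS agar with 1% sucrose containing 0.05% DMSO, 1 µM ABA, 1 µM test compound, or both. Each treatment used 40 seeds per plate on three plates, at 22 °C under long days. Seeds were scored daily as germinated when green cotyledons appeared.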

PYL1 [2] = target: T1, PYL1 (Arabidopsis thaliana, UniProt Q8VZS8); conditions: PYL1, literature value; cited from earlier work
T1 sequence (Q8VZS8 1-221): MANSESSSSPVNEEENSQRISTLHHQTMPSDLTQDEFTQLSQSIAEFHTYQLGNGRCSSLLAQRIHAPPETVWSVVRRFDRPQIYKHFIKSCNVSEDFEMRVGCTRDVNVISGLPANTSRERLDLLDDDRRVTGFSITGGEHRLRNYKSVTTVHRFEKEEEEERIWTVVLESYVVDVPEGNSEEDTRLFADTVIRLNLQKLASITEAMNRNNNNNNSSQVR

PYR1 = target: T2, PYR1 (Arabidopsis thaliana, UniProt O49686); assay: ITC binding to PYR1; conditions: PYR1 wild type
T2 sequence (O49686 1-191): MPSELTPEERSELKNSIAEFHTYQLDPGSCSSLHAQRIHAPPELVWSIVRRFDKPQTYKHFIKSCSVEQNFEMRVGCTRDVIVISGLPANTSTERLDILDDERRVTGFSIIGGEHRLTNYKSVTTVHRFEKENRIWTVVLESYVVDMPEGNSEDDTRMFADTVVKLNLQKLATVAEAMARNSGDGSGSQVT
Method in brief: (§1)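 Full-length N-terminal His6-tagged receptor was expressed in E. coli BL21(DE3) and purified by Ni-NTA, ion exchange and gel filtration, with the tag removed. ITC ran at 25 °C in 25 mM HEPES, 100 mM NaCl, pH 7.5, using degassed ligand dissolved in the same buffer. Final protein was 50–100 μM and ligand 500–1000 μM.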

[3] = system: Arabidopsis WT (Col) seedlings; assay: GO analysis of DEGs; format: in vivo, Arabidopsis thaliana; conditions: unique DEGs
Method in brief: (§2)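 Ten-day-old WT Col seedlings were mock-treated or exposed to 50 μM ABA or test compound for 3 h, in biological duplicates. Total RNA was sequenced as 50 bp paired-end reads, about 20 million per sample. Reads were mapped to the Arabidopsis gene model and counted per gene, then tested for differential expression. DEGs were subjected to GO analysis.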

PYL1 [4] = target: T1, PYL1; assay: ITC binding to PYL1
Method in brief: as §1

PYR1 dimer = target: T3, PYR1 dimer (Arabidopsis thaliana, UniProt O49686); assay: SEC-MALLS protein oligomeric state; conditions: 1 mM chemical(s), PYR1 80 μM
T3 sequence (O49686 1-191): T2 sequence (O49686 1-191)
Method in brief: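 Size exclusion used a Superdex S200 column in 20 mM Tris pH 7.5, 150 mM NaCl, 1 mM β-mercaptoethanol, at 20 °C and 0.5 ml/min. The equilibration buffer held 1 mM ABA, 1 mM test compound, or both. Receptor was injected at 80 μM. Weight-averaged molar mass was calculated from on-line MALLS with a 690 nm laser.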

[5] = system: HAB1 with PYR1, PYL1, PYL2, PYL3, PYL5, PYL6 and PYL10; assay: Phosphatase assay, HAB1 with all seven tested PYLs; format: biochemical, Arabidopsis thaliana; conditions: 5 μM ABA
Method in brief: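 Recombinant His-tagged HAB1 phosphatase activity was measured with a Ser/Thr phosphatase assay system. Receptor:HAB1 was 0.4:0.4 μM (1:1) for PYR1, PYL1, PYL2 and PYL3, and 0.8:0.4 μM (2:1) for PYL5, PYL6 and PYL10. Mixtures were incubated with 5 μM ABA, 50 μM test compound, or both. Three biological replicates were run.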

[6] = system: Arabidopsis WT (Col) seedlings; assay: RNA-Seq transcriptome analysis; format: in vivo, Arabidopsis thaliana; conditions: ten-day-old plants, 50 μM, 3 h
Method in brief: as §2

seed germination = conditions: cited from earlier work

Structure (SMILES) | germination rate ([1]; 4OE seeds) | germination phenotype ([1]; 1124 (pyr1/pyl1/pyl2/pyl4) seeds) | germination rate ([1]; 3791112 seeds) | germination rate ([1]; WT seeds) | Kd (PYL1 [2]) [µM] | Kd (PYR1) [µM] | number of genes involved in seed germination induced (GO:0009845) [3] | Kd (PYL1 [4]) [µM] | elution volume of PYR1 (PYR1 dimer) [mL] | molecular mass of PYR1 (PYR1 dimer; dimer theoretical 43 kDa) [kDa] | inhibition of HAB1 activity [5] [%] | number of genes specifically responsive [6] | number of differentially expressed genes (DEGs) induced ([6]; relative to DMSO) | activity in inhibiting seed germination relative to ABA (seed germination)
CC1=CC(=O)CC(C)(C)[C@@]1(O)/C=C/C(C)=C\C(=O)O [ABA, Abscisic acid] | lower than 30% | ABA insensitive phenotype | lower than 30% | lower than 30% | ~50 | 22 | 28 | 23.5 | 16.02 to 17.05 | 22 ± 2 | ≥ 70 | 2602 | 3366 | 
N#Cc1c(C2CC2)cc(CC(=O)NC2(C(=O)O)CCCCC2)cc1C1CC1 [opabactin] |  |  |  |  |  |  |  |  |  |  |  |  |  | ~ 10 fold
